Assay results taken from ChEMBL document CHEMBL1914420, “Investigation of the pyrazinones as PDE5 inhibitors: evaluation of regioisomeric projections into the solvent region” (Bioorg Med Chem Lett, 2011).
≈ marks a conversion by molar mass, not a printed value.

How the values were obtained:
[1] = Selectivity ratio of IC50 for PDE11 to IC50 for PDE5
Method in brief: (§1)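 Fold selectivity calculated as PDE11 IC50/PDE5 IC50 or PDE6 IC50/PDE5 IC50, with IC50 values in nM.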

[2] = biological target: cGMP-specific 3',5'-cyclic phosphodiesterase (Homo sapiens, UniProt O76074); assay: Inhibition of PDE5
[3] = Selectivity ratio of IC50 for PDE6 to IC50 for PDE5; method in brief: as §1
[4] = Clearance in dog at 2 mg/kg; format: ADME, organism-based, Canis lupus familiaris; set-up: dose 2 mg/kg; settings: in vivo
Method in brief: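 Clearance in mL/min/kg after a 2 mpk dose (n = 3) in vehicle 70% PEG400/20% 0.05 M citrate buffer/10% ethanol, pH 5.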

[5] = Clearance in rat at 2 mg/kg at pH 5; format: ADME, organism-based; set-up: dose 2 mg/kg; settings: in vivo
[6] = Volume of distribution in rat; format: ADME, organism-based; settings: in vivo
[7] = Metabolic stability in human liver microsomes assessed as compound remaining after 1 hr; format: ADME, Microsome; settings: read-out: Stability
Method in brief: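 Human liver microsomes; percent parent compound remaining after 1 h incubation.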

[8] = Volume of distribution in dog; format: ADME, organism-based, Canis lupus familiaris; settings: in vivo
Method in brief: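 Volume of distribution expressed in L/kg.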

[9] = Oral bioavailability in rat at 2 mg/kg; format: ADME, organism-based; settings: in vivo
Rattus norvegicus = species: Rattus norvegicus; assay: Unbound volume of distribution in rat; format: ADME, organism-based; settings: in vivo
[10] = Solubility of the compound at pH 6.5; format: physicochemical; settings: buffer

SMILES | Ratio IC50 [1] | IC50 [2] | Ratio IC50 [3] | further results
CCCOCCn1c(=O)nc(NC2CCNCC2)c2nnc(-c3ccc(OC)nc3)cc21 | 1530 | 1.31 nM | 576 | –
CCCOCCn1c(=O)nc(N2CCC(O)CC2)c2nnc(-c3ccc(OC)nc3)cc21 | 240 | 0.28 nM | 194 | –
CCCOCCn1c(=O)c(NCCN2CCOCC2)nc2cnc(-c3ccc(OC)nc3)cc21 | 4860 | – | 158 | –
CCOCCn1c(=O)nc(NCC(=O)N(C)C)c2nnc(-c3ccc(OC)nc3)cc21 | 199 | 1.47 nM | 119 | –
CCCOCCn1c(=O)nc(NCC(=O)N(C)C)c2nnc(-c3ccc(OC)nc3)cc21 | 277 | 0.44 nM | 296 | –
CCCOCCn1c(=O)nc(N2CCC(CC(=O)O)CC2)c2nnc(-c3ccc(OC)nc3)cc21 | 1060 | 0.04 nM | 254 | –
COc1ccc(-c2cc3c(nn2)c(N2CCN(CCO)CC2)nc(=O)n3CCOCC(F)(F)F)cn1 | > 311 | 0.64 nM | 818 | –
CCCOCCn1c(=O)nc(NC2CCCC(C(=O)O)C2)c2nnc(-c3ccc(OC)nc3)cc21 (configuration not stated) | – | 0.01 nM | – | –
CCCOCCn1c(=O)nc(N2CCN(CCO)CC2)c2cnc(-c3ccc(OC)nc3)cc21 | > 1450 | 1.38 nM | 181 | –
CCCOCCn1c(=O)nc(NC(C)(C)C(=O)O)c2nnc(-c3ccc(OC)nc3)cc21 | 129 | 0.05 nM | 145 | –
CCCOCCn1c(=O)nc(N[C@@H]2CCCC[C@H]2C(=O)O)c2nnc(-c3ccc(OC)nc3)cc21 (racemic) | 1390 | 0.27 nM | 47 | –
CCCOCCn1c(=O)nc(N2CCC(C(=O)O)CC2)c2nnc(-c3ccc(OC)nc3)cc21 | 532 | 0.01 nM | 119 | –
CCOCCn1c(=O)nc(NC2CCC(O)CC2)c2nnc(-c3ccc(OC)nc3)cc21 (configuration not stated) | – | 0.36 nM | – | –
CCCOCCn1c(=O)nc(NC2CCC(O)CC2)c2ncc(-c3ccc(OC)nc3)cc21 (configuration not stated) | 3830 | 0.1 nM | 1020 | –
CCCOCCn1c(=O)nc(N2CCCC(C(=O)O)C2)c2nnc(-c3ccc(OC)nc3)cc21 (configuration not stated) | 297 | 0.06 nM | 162 | –
CCCOCCn1c(=O)nc(N2CCN(CCO)CC2)c2nnc(-c3ccc(OC)nc3)cc21 | 834 | 1.3 nM | 124 | –
CCOCCn1c(=O)nc(N2CCN(CCO)CC2)c2nnc(-c3ccc(OC)nc3)cc21 | 286 | 2.43 nM | 98 | –
CCCOCCn1c(=O)c(NC2CCC(O)CC2)nc2cnc(-c3ccc(OC)nc3)cc21 (configuration not stated) | 1320 | 0.05 nM | 200 | clearance [4]: 5.5 mL/min/kg; clearance [5]: 5.5 mL/min/kg; Vd [6]: 1.35 L/kg; remaining at 1 h [7]: 84%; Vd [8]: 3.5 L/kg; bioavailability [9]: 50%; Vdu (Rattus norvegicus): 96 L/kg; solubility [10]: 21 µM (≈ 9.52 µg/mL)
